Screening data: PubChem, several laboratories
This is one part of a sample in which hits are shown more often than they occur.
TbMetRS inhib: Trypanosoma brucei MetRS inhibition; purified T. brucei MetRS, ATP depletion, Kinase-Glo luminescence; AID 624268; hit rate 0.4% among 360,000; inhibition, % at 11.9 µM;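 active = inhibition above a per-plate cutoff of the control wells' mean inhibition plus 3 SD, cut at about 5.5% in these data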;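 also: 0% = DMSO wells median and 100% = median of wells with control inhibitor compound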
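assay system = parasite MetRS enzyme | timing = 15 min preincubation, 2 h reaction, all 25 °C | evaluation = percent inhibition relative to median high and low control wells | medium = HEPES buffer containing pyrophosphatase, BSA, spermine, DTT | compound = single dose, 11.9 µM final nominal, 0.9% final DMSO | detection = Kinase-Glo luminescence, ATP depletion format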
XBP1 UPR activ: activators of adaptive arm of unfolded protein response (XBP1) | CHO-XBP1 luciferase reporter, IRE1-XBP1 UPR activation, luminescence; percent of tunicamycin response, DMSO as zero | activation, % at 20 µM | hit rate 0.33% among 330,000;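 active = versus positive control, 20 µM dose yields 30% or more activation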;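 also: 100% = tunicamycin at 10 µg/mL and 0% = DMSO only wells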
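Assay system: IRE1-XBP1 luciferase reporter CHO line. Input: 1000 cells/well. Buffer or medium: F12 with 10% serum. Doses: 20 µM, 1% DMSO. Times: overnight seeding at 37 °C, 6 h compound treatment at 37 °C. Technique: Steady-Glo luciferase glow luminescence, 10 min after reagent addition.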
CHOP inhibitor: blocks CHOP induction under ER stress. inhibition, % at 10 µM. CHO-K1 CHOP-promoter luciferase, tunicamycin-induced, 15-18 h. AID 2732. hit rate 3.8% among 220,000;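 active = compounds that reduced the stress-induced luciferase reporter signal by more than about 70% of percent inhibition, limit read from the data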;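 also: 0% = tunicamycin plus vehicle and 100% = wells without tunicamycin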
UPR CHOP act: apoptotic UPR (CHOP) activation; CHO-CHOP luciferase reporter, luminescence; percent of tunicamycin response over DMSO baseline; activation, % at 10 µM; hit rate 0.34% among 330,000;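 active = at 10 µM dose, activation of 40% or more, normalized to positive control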;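 also: 100% = tunicamycin at 10 µg/mL and 0% = DMSO alone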
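measured by = luciferase luminescence | assay system = CHO-CHOP cells, stable luciferase reporter of PERK-eIF2a-CHOP signalling | amount = 500 reporter cells seeded per well | timing = 6 h compound exposure at 37 °C after overnight seeding | controls = positive tunicamycin 10 µg/mL, negative DMSO alone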
V-ATPase pH: alters yeast V-ATPase proton transport. AID 504577. S. cerevisiae, pHLuorin cytosolic pH fluorescence. response, % at 10 µM. hit rate 0.37% among 350,000; in the data active = response mostly above about 7.3%, no sharp cut-off; inactive = mostly below about 5.4%; also: actives read high
* hit, by the source's call; . = not tested or not shown.

SMILES | TbMetRS inhib | XBP1 UPR activ | CHOP inhibitor | UPR CHOP act | V-ATPase pH
Cc1ccc(Cn2c(O)c(N=O)c3ccccc32)cc1 | -1 | 4 | 16 | -1 | 4
O=C(c1ccc2c(c1)CCN2S(=O)(=O)c1ccccc1)N1CCN(c2ccc(F)cc2)CC1 | 1 | -4 | . | 1 | 14*
CC1CCN(C(=O)C2CCN(C(=O)c3cc4sccc4n3Cc3ccc(F)cc3)CC2)CC1 | -1 | -3 | 71* | -1 | 2
Cc1cc(/C=C2\SC(=Nc3ccccc3)NC2=O)c(C)n1-c1ccc(S(N)(=O)=O)cc1 | 0 | 7 | 92* | 0 | -1
CC1=NOC(=O)/C1=C\c1ccc(-c2ccc(Cl)c(C(=O)O)c2)o1 | 0 | -4 | 4 | -1 | -2
O=C(O)c1cccc(N2C(=O)/C(=C/c3ccc(SCc4ccc(Cl)cc4)o3)SC2=S)c1 | 1 | . | 75* | . | 0
CC(OC(=O)Cc1n[nH]c(=O)c2ccccc12)C(=O)Nc1ccccc1[N+](=O)[O-] (stereo not drawn) | 0 | 1 | . | -1 | -3
O=C(Cn1c(O)c(N=NC(=O)c2ccncc2)c2ccccc21)Nc1ccccc1 | . | 3 | -12 | 6 | .
S=C(Nc1cccc(Cl)c1)Nc1ccccc1Oc1ccccc1 | 1 | -1 | 74* | -5 | -2
COc1ccc(-c2[nH]c(-c3ccc(C(=O)O)cc3)nc2-c2ccccc2)cc1 | 0 | -1 | 18 | 2 | 2
Cc1cccc(C)c1OCC(O)Cn1ccnc1C (stereo not drawn) | -1 | -3 | -8 | 0 | 5
Cc1cc(C)c(S(=O)(=O)Nc2ccc3c(c2)CCC3)c(C)c1 | 0 | 0 | 84* | 5 | 1
Cc1cc(C(=O)Cn2cnc3ccc(Cl)cc3c2=O)c(C)n1C1CC1 | 0 | . | . | . | -1
CC(C)(C)C(=O)/C=c1\[nH]c(=O)/c(=C\c2ccccc2F)s1 | 0 | 1 | 60 | 3 | -1
Cc1ccc(C)c(S(=O)(=O)N2CCN(Cc3ccc(O)c4ncccc34)CC2)c1 | 0 | 3 | 76* | -1 | 4
N#CC(C#N)=C1C=C2C=C(N3CCOCC3)CCC2CC1 (stereo not drawn) | 0 | . | -19 | . | 16
COc1cc(CNC(=O)Nc2nc(C(N)Cc3ccc(C(F)(F)F)cc3)cs2)cc(OC)c1OC (stereo not drawn) | 0 | . | . | . | .
O=C(Nc1cccc(Cl)c1)Nc1cccc(Cl)c1 | 0 | 5 | 16 | 16 | -7
c1cncc(-c2nc(-c3cccs3)cs2)c1 | 0 | 1 | 27 | 0 | 2
NC(=O)c1c(NC(=O)C2c3ccccc3Oc3ccccc32)sc2c1CCCCC2 | -1 | 0 | 74* | 2 | -4
C=CCc1cccc(/C=N/NC(=O)CNc2ccccc2)c1O | 0 | 2 | 89* | 1 | 3
Cc1ccc2nc(-c3ccc(NS(=O)(=O)c4ccc(F)c(F)c4)cc3)sc2c1 | 0 | . | 85* | . | -3
O=C(COc1ccc2ccccc2c1)Nc1nnc(-c2ccco2)s1 | . | 0 | 72* | 2 | .
Cn1c(=O)c(C(=O)c2ccccc2)c(O)c2ccccc21 | -1 | -1 | . | -2 | -3
Cc1cc(C)cc(Oc2ccccc2/C=N\O)c1 | -1 | 0 | 73* | -1 | 1
SMILES | TbMetRS inhib | XBP1 UPR activ | CHOP inhibitor | UPR CHOP act | V-ATPase pH
Cc1ccccc1C(=O)Nc1ccc2c(C#N)c3nc4ccccc4nc3n2c1 | 0 | 9 | 96* | -3 | 3
CCCC(=O)OCCNc1cc(Sc2nccn2C)c2nonc2c1[N+](=O)[O-] | 1 | . | 108* | . | 0
O=C1NN(c2cccc(Br)c2)C(=O)/C1=C/c1ccc(-c2cc([N+](=O)[O-])ccc2O)o1 | -1 | -2 | 104* | 0 | 4
Cc1cc(C)cc(NC(=O)Nc2ccc3c(c2)N(C)C(=O)CS3)c1 | 0 | -4 | 87* | 0 | 3
CCN(C(=O)Cn1cnc2c1c(=O)n(C)c(=O)n2C)C1CCS(=O)(=O)C1 (stereo not drawn) | 0 | -3 | . | 2 | 1
COc1ccc(-n2c(C)nc3c(cnn3-c3ccc(Cl)cc3)c2=O)cc1 | 0 | 1 | 83* | 13 | 0
O=C(NC1CCCC1)c1cc2nc(-c3ccccc3)cc(-c3ccccc3)n2n1 | 0 | 1 | 0 | 1 | -1
CC1=Nn2c(nnc2-c2ccccn2)SC1 | -1 | 1 | 14 | -1 | -2
CCOc1cc(/C=C2/NC(=O)N(CC(=O)Nc3cccc(C)c3)C2=O)ccc1OC | 0 | 2 | 90* | -3 | -1
CC(C)c1ccc(S(=O)(=O)c2cc3cc(Br)ccc3oc2=O)cc1 | 0 | -1 | 89* | 2 | -1
C[C@H](CO)N1C[C@H](C)[C@@H](CN(C)S(=O)(=O)c2ccccc2)Oc2c(NC(=O)NC3CCCCC3)cccc2C1=O | 0 | 3 | . | 3 | -3
O=C(COc1ccccc1)N/N=C/c1ccc(O[C@@H]2O[C@H](CO)[C@@H](O)[C@H](O)[C@H]2O)cc1 | 0 | 1 | 8 | -1 | -4
c1ccc(CN2CCC(Nc3nc(-c4cccs4)nc4ccccc34)CC2)cc1 | -1 | 3 | 75* | 1 | -2
O=C1c2cccc3c(N4CCCCC4)ccc(c23)C(=O)N1c1cccc(O)c1 | 0 | -3 | 72* | 3 | 2
O=Cc1ccc(OC(=O)c2cc(Cl)nc3ccccc23)cc1 | -1 | 3 | 85* | 1 | 6
Cc1ccc(S(=O)(=O)N2CCN(C(=O)N(C)C)CC2)cc1C | 1 | -6 | 22 | -2 | 3
CSc1nc(C)c2c(c1C#N)CCCC2 | -2 | 0 | 92* | -2 | 3
Cc1[nH]c2ccccc2c1C(=O)/C=C/c1ccccc1Cl | 1 | 4 | 90* | 6 | -1
COc1ccc(NC(=O)Cn2nnc(C(=O)NCc3ccccc3OC)c2N)cc1Cl | -1 | 3 | 72* | 0 | -3
O=C(COC(=O)c1cc(-c2ccccn2)nc2ccccc12)Nc1ncc(C(F)(F)F)cc1Cl | 0 | 1 | -15 | 1 | 2
Cn1nnnc1Sc1ncnc2scc(-c3ccccc3Cl)c12 | 0 | 2 | . | 1 | -1
CC(=O)c1sc2nc(-c3cccs3)ccc2c1N | 0 | 1 | -19 | 4 | 7
CCCc1nc2ccccc2c(=O)n1/N=C/c1ccccc1O | -1 | -4 | 48 | -2 | -2
FC(F)(F)c1cccc(NC(=S)NCc2ccc(Cl)cc2)c1 | 0 | -1 | 95* | -1 | -1
